Assay results taken from ChEMBL document CHEMBL4145444, “Investigating the structure-activity relationships of N'-[(5-nitrofuran-2-yl) methylene] substituted hydrazides against Trypanosoma cruzi to design novel active compounds” (Eur J Med Chem, 2018).
Active and inactive are the calls of the source. No cut-off for these calls is given here.

Assays:
Trypanosoma cruzi [1] = test: Antitrypanosomal activity against Trypanosoma cruzi Y Tc2 amastigotes infected in human U2OS cells at 0.39 uM after 72 hrs by Draq5 staining based HCS analysis; type: functional, organism-based
U2OS = test: Cytotoxicity against human U2OS cells assessed as effect on cell morphology at 1.56 uM after 72 hrs by HCS analysis; type: cell-based
Trypanosoma cruzi [2] = test: Antitrypanosomal activity against Trypanosoma cruzi Y Tc2 amastigotes infected in human U2OS cells after 72 hrs by Draq5 staining based HCS analysis; type: functional, organism-based
How it was run: (§1)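 U2OS cells (700/well, high-glucose DME, 10% FBS) seeded and incubated 24 h. Then infected with 2,800 Y-strain trypomastigotes harvested from LLC-MK2 cells. On day 3, 14-point 2-fold dilutions added, top 200 μM, 1% DMSO, 72 h. Fixed in 4% PFA, Draq5 stained, imaged at 20x. Infection ratio normalized to DMSO-mock infected and uninfected controls. IC50 by sigmoidal variable-slope fit. Doublets, duplicate experiments.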

[3] = Selectivity index, ratio of CC50 for cytotoxicity against human U2OS cells to IC50 for Trypanosoma cruzi Y Tc2 amastigotes infected in human U2OS cells; type: toxicity, cell-based; details: read-out: Ratio CC50/IC50
How it was run: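 Ratio of U2OS CC50 to Y-strain amastigote IC50, both from the same 72 h Draq5-stained HCS assay in infected U2OS cells (2-fold series up to 200 μM, 1% DMSO).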

[4] = Cytotoxicity against human U2OS cells assessed as reduction in cell viability; type: cell-based
Trypanosoma cruzi [5] = test: Antitrypanosomal activity against Trypanosoma cruzi Colombiana Tc1 epimastigotes measured after 72 hrs; type: functional, organism-based; details: for IC50: Trypanosoma cruzi, Colombiana, 72 h
How it was run: (§2)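 Exponentially growing epimastigotes (1.0*10^7 parasites/mL) cultured in LIT-FCS medium with compound from 0.4 to 300.0 µM, added from DMSO stock (DMSO ≤1.0%), 72 h at 28 °C. Viable parasites read by absorbance at 562 nm. PGI computed against untreated culture after subtracting compound/medium blanks. IC50 from sigmoid dose-response fit using at least six concentrations. Triplicates, at least two independent experiments.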

Trypanosoma cruzi [6] = test: Potency index, ratio of benznidazole IC50 to compound IC50 for antitrypanosomal activity against Trypanosoma cruzi Y Tc2 amastigotes infected in human U2OS cells; type: functional
Trypanosoma cruzi [7] = test: Antitrypanosomal activity against Trypanosoma cruzi Y Tc2 amastigotes infected in human U2OS cells at 1.56 uM after 72 hrs by Draq5 staining based HCS analysis; type: functional, organism-based
Trypanosoma cruzi [8] = test: Antitrypanosomal activity against Trypanosoma cruzi Colombiana Tc1 trypamastigotes infected in monkey LLC-MK2 cells assessed as inhibition of parasite viability by measuring motility at 1 uM after 20 hrs by light microscopic method relative to control; type: functional; details: LLC-MK2, 20 h
How it was run: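 Colombiana trypomastigotes, centrifuged at 7,000 rpm at 4 °C, resuspended at 10^6/mL in DME with 2% FCS. Exposed to 1 μM compound, 0.5% DMSO final, 20 h at 37 °C, 5% CO2. Viability judged by motility under light microscope. Live parasites counted in a Neubauer chamber. % inhibition relative to drug-free control. Two independent experiments.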

Trypanosoma cruzi [9] = test: Antitrypanosomal activity Trypanosoma cruzi Bug 2149 cl10 Tc5 epimastigotes measured after 72 hrs; type: functional, organism-based; details: for IC50: Trypanosoma cruzi, Bug 2149 cl10, CL1-0, 72 h
How it was run: as §2, with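 “°C.” for “°C. Viable parasites read by absorbance at 562 nm.”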

Trypanosoma cruzi [10] = test: Antitrypanosomal activity against Trypanosoma cruzi Silvio X10 cl1 Tc1 epimastigotes measured after 72 hrs; type: functional, organism-based; details: for IC50: Trypanosoma cruzi, Silvio X10 cl1, 72 h
How it was run: as §2, with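 “°C.” for “°C. Viable parasites read by absorbance at 562 nm.”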

Trypanosoma cruzi [11] = test: Antitrypanosomal activity against Trypanosoma cruzi Y Tc2 amastigotes infected in human U2OS cells up to 200 uM after 72 hrs by Draq5 staining based HCS analysis relative to control; type: functional; how it was run: as §1
Trypanosoma cruzi [12] = test: Antitrypanosomal activity Trypanosoma cruzi Y Tc2 epimastigotes measured after 72 hrs; type: functional, organism-based; details: for IC50: Trypanosoma cruzi, Y, 72 h; how it was run: as §2
Trypanosoma cruzi [13] = test: Potency index, ratio of benznidazole IC50 to compound IC50 for antitrypanosomal activity against Trypanosoma cruzi Colombiana Tc1 epimastigotes; type: functional

| Structure (SMILES) | Activity (Trypanosoma cruzi [1]) | Activity (U2OS) | IC50 (Trypanosoma cruzi [2]) | selectivity ratio [3] | CC50 [4] | log1/IC50 (Trypanosoma cruzi [5]) | IC50 (Trypanosoma cruzi [5]) | Ratio IC50 (Trypanosoma cruzi [6]) | Activity (Trypanosoma cruzi [7]) | inhibition at 1 µM (Trypanosoma cruzi [8]) | log1/IC50 (Trypanosoma cruzi [9]) | IC50 (Trypanosoma cruzi [9]) | log1/IC50 (Trypanosoma cruzi [10]) | IC50 (Trypanosoma cruzi [10]) | Emax (Trypanosoma cruzi [11]) | log1/IC50 (Trypanosoma cruzi [12]) | IC50 (Trypanosoma cruzi [12]) | Ratio IC50 (Trypanosoma cruzi [13]) |
| --- | --- | --- | --- | --- | --- | --- | --- | --- | --- | --- | --- | --- | --- | --- | --- | --- | --- | --- |
| CCCCCCCc1ccc(C(=O)N/N=C/c2ccc([N+](=O)[O-])o2)cc1 | inactive | Non-Toxic | 820 nM | > 244 | > 200000 nM | 5.98 | 1050 nM | 70 | Active | 98.5% | 6.17 | 670 nM | 5.7 | 1980 nM | 103% | 5.86 | 1370 nM | – |
| CCCCCc1ccc(C(=O)N/N=C/c2ccc([N+](=O)[O-])o2)cc1 | – | – | 960 nM | > 208 | > 200000 nM | 5.75 | 1760 nM | 70 | – | 98.5% | 5.7 | 1990 nM | 5.42 | 3770 nM | 104% | 5.59 | 2550 nM | – |
| CCOC(=O)N/N=C/c1ccc([N+](=O)[O-])o1 | – | – | – | – | – | 5.15 | 7070 nM | – | – | – | 5.16 | 6920 nM | 4.95 | 11300 nM | – | 5.03 | 9280 nM | 25 - 30 |
| CCCCCC1CCC(C(=O)N/N=C/c2ccc([N+](=O)[O-])o2)CC1 (configuration not stated) | – | – | 1660 nM | > 120 | > 200000 nM | 5.83 | 1470 nM | – | – | 98.5% | 5.9 | 1270 nM | 5.64 | 2300 nM | 103% | 5.6 | 2500 nM | – |
| CCCCCCCOc1ccc(C(=O)N/N=C/c2ccc([N+](=O)[O-])o2)cc1 | – | – | 880 nM | > 227 | > 200000 nM | 5.96 | 1090 nM | 70 | – | 98.5% | 6.07 | 850 nM | 5.7 | 1990 nM | 98.3% | 5.83 | 1470 nM | – |
